Assay results reported in ChEMBL document CHEMBL5214999, “Identification and Optimization of a Ligand-Efficient Benzoazepinone Bromodomain and Extra Terminal (BET) Family Acetyl-Lysine Mimetic into the Oral Candidate Quality Molecule I-BET432” (J Med Chem, 2022).
pIC50: −log10 of the molar value. Values after ≈ are worked out from the molar mass of the structure shown.

Key:
[1] = Lipophilicity, logD of compound at pH 7.4 by Chromatography; format: physicochemical; conditions: buffer
[2] = Solubility of the compound in saline by CLND method; format: physicochemical
C-C motif chemokine 2 = C-C motif chemokine 2 (Homo sapiens, UniProt P13500); assay: Inhibition of MCP-1 in LPS-stimulated human whole blood incubate for 24 hrs by immuno assay; format: tissue-based
[3] = biological target: T1, Bromodomain-containing protein 4 (Homo sapiens, UniProt O60885); assay: Inhibition of BRD4 BD2 (unknown origin) measured by TR-FRET assay
[4] = Artificial membrane permeability of the compound; format: ADME; conditions: PAMPA; read-out: permeability
[5] = biological target: T1, Bromodomain-containing protein 4; assay: Inhibition of BRD4 BD1 (unknown origin) measured by TR-FRET assay
[6] = Volume of distribution at steady state in Wistar Han rat at 3.1 mg/kg, po or 1 mg/kg, iv measured upto 24 hrs by LC-MS/MS analysis; format: ADME, organism-based; conditions: in vivo, read-out: Vdss
Method in brief: (§1)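 Male Wistar Han rats and beagle dogs were dosed iv as a 1 h infusion in DMSO with 10% (w/v) Kleptose HPB in saline (2%:98% or 5%:95% v/v). Oral doses were given in 1% (w/v) methylcellulose (400 cps) aqueous suspension. Oral values are means of n = 3 and iv values n = 1 unless otherwise noted.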

[7] = Intrinsic clearance in human hepatocytes measured after 120 mins by LC-MS/MS analysis; format: ADME, cell-based, Hepatocyte; conditions: 2 h
[8] = Solubility of the compound at pH 6.5 in fast state simulated intestinal fluid incubated for 16 hrs by HPLC analysis; format: physicochemical; conditions: fasted state simulated intestinal fluid
[9] = Intrinsic clearance in rat hepatocytes after 60 mins by LC-MS/MS analysis; format: ADME, cell-based, Hepatocyte; conditions: 1 h
[10] = Clearance in Wistar Han rat blood at 3.1 mg/kg, po or 1 mg/kg, iv measured upto 24 hrs by LC-MS/MS analysis; format: ADME, organism-based; conditions: whole blood; method in brief: as §1
[11] = Intrinsic clearance in dog hepatocytes incubated upto 45 mins by LC-MS/MS analysis; format: ADME, cell-based, Canis lupus familiaris, Hepatocyte; conditions: 0.75 h
[12] = Unbound volume of distribution at steady state in Wistar Han rat at 3.1 mg/kg, po or 1 mg/kg, iv measured upto 24 hrs by LC-MS/MS analysis; format: ADME, organism-based; conditions: in vivo; method in brief: as §1
[13] = Unbound clearance in Wistar Han rat blood at 3.1 mg/kg, po or 1 mg/kg, iv measured upto 24 hrs by LC-MS/MS analysis; format: ADME, organism-based; conditions: in vivo; method in brief: as §1
[14] = Half-life in Wistar Han rat at 3.1 mg/kg, po or 1 mg/kg, iv measured upto 24 hrs by LC-MS/MS analysis; format: ADME, organism-based; conditions: in vivo; method in brief: as §1
[15] = Oral bioavailability in Wistar Han rat at 3.1 mg/kg measured upto 24 hrs by LC-MS/MS analysis; format: ADME, organism-based; conditions: in vivo; method in brief: as §1
Cytochrome P450 3A4 = Cytochrome P450 3A4 (Homo sapiens, UniProt P08684); assay: Inhibition of CYP3A4 (unknown origin); format: ADME
[16] = biological target: Voltage-gated inwardly rectifying potassium channel KCNH2 (Homo sapiens, UniProt Q12809); assay: Inhibition of hERG; format: toxicity
Chain of Voltage-gated inwardly rectifying potassium channel KCNH2 (Q12809 whole entry): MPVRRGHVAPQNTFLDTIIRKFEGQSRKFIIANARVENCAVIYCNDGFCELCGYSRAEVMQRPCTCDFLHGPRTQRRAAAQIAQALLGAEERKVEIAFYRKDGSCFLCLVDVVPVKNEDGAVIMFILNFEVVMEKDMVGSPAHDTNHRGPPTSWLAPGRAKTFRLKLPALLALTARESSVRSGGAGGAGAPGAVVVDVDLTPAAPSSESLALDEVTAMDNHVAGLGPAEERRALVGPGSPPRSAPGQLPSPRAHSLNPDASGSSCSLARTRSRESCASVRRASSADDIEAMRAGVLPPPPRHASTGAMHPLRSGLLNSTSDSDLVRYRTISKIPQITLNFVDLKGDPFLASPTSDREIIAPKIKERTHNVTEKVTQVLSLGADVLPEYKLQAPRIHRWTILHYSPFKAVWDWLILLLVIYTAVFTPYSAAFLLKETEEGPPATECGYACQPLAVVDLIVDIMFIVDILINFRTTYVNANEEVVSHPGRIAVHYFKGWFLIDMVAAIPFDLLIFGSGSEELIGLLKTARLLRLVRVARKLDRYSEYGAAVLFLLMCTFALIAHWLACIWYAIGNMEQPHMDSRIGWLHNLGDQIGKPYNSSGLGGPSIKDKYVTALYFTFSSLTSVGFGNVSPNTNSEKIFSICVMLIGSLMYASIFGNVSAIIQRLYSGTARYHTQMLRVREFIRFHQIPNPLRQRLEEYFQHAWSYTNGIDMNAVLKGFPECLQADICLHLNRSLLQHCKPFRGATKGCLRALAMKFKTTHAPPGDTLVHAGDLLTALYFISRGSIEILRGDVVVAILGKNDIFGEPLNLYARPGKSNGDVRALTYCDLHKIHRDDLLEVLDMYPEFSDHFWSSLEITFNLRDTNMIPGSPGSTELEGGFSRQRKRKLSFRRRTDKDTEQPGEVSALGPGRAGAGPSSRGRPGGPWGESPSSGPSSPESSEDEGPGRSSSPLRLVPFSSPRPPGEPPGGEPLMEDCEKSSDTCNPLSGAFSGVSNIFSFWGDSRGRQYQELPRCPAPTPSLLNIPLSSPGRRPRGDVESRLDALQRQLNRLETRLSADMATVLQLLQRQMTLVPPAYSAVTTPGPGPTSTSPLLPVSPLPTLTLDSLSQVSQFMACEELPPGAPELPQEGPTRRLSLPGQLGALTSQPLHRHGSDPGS

Chain of C-C motif chemokine 2 (P13500 whole entry): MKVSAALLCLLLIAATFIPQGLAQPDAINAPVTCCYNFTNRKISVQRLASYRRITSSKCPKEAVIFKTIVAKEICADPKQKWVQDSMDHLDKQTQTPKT
Chain of Cytochrome P450 3A4 (P08684 whole entry): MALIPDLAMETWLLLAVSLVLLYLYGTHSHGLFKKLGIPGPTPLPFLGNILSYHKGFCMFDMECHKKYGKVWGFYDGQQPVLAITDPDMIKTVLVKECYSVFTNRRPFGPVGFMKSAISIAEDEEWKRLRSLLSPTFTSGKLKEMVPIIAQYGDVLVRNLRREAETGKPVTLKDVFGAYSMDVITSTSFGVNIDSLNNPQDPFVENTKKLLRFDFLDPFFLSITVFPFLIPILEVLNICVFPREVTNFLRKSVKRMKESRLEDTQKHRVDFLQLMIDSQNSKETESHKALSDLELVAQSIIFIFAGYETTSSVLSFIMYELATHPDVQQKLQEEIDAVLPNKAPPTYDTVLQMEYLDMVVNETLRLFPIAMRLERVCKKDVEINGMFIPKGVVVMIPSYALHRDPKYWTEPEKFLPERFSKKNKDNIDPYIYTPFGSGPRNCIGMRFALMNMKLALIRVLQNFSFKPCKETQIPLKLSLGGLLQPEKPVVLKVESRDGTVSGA

| chromatographic logD [1] | solubility kinetic [2] [mg/mL] | pIC50 (C-C motif chemokine 2) | pIC50 [3] | Papp [4] [nm/s] | pIC50 [5] | SMILES | further results |
| --- | --- | --- | --- | --- | --- | --- | --- |
| 1.5 | ≥ 0.185 | 7.40 | 7.50 | < 3 | 7.70 | Cc1nc(C2=CN(C)C(=O)[C@H](C)c3ccc(OCCO)cc32)c[nH]1 |  |
| 2.5 |  |  | 3.80 |  | 4.20 | COc1cc2c(cc1OC)[C@H](C)C(=O)N(C)CC2 |  |
| 1.4 | ≥ 0.208 | 7.50 | 7.00 | < 3 | 7.50 | C[C@H]1C(=O)N(C)C=C(c2cnn(C)c2)c2cc(C(CO)CO)ccc21 |  |
|  |  |  | < 4.30 |  | < 4.30 | Cc1nnc(C)n1-c1ccccc1 |  |
| 4.3 |  |  | 5.80 | 880 | 6.20 | COc1ccc2c(c1)C=CN(C)C(=O)[C@@H]2C |  |
|  |  |  | 5.00 |  | 5.50 | Cc1cc(-c2ccccc2)cn(C)c1=O |  |
| 3.1 |  | 6.40 | 5.90 | 420 | 6.70 | CCS(=O)(=O)c1ccc2c(c1)C=CN(C)C(=O)[C@@H]2C (racemic) |  |
| 2.8 | ≥ 0.222 | 7.40 | 7.10 | 145 | 7.40 | CCS(=O)(=O)c1ccc2c(c1)C(c1cnn(C)c1)=CN(C)C(=O)[C@@H]2C | CLH [7]: < 0.45 mL/min/g; CLH [9]: 2.44 mL/min/g; CLH [11]: < 0.65 mL/min/g |
| 1.2 | ≥ 0.209 | 6.20 | 5.70 | 30 | 6.40 | C[C@H]1C(=O)N(C)C=Cc2cc(C(CO)CO)ccc21 |  |
| 3.6 | 0.117 (≈ 376 µM) | 7.30 | 7.60 | 690 | 7.50 | CCOc1ccc2c(c1)C(c1cn(C)cn1)=CN(C)C(=O)[C@@H]2C |  |
| 2.6 | ≥ 0.108 | 6.00 | 5.80 | 240 | 6.40 | C[C@H]1C(=O)N(C)C=Cc2cc(CCO)ccc21 |  |
| 3.4 |  |  | 4.30 |  | 4.90 | COc1cc2c(cc1OC)[C@H](C)C(=O)N(C)C=C2 |  |
| 2.7 | ≥ 0.131 | 7.30 | 8.00 | 460 | 8.00 | CCOc1ccc2c(c1)C(c1c[nH]cn1)=CN(C)C(=O)[C@@H]2C |  |
|  |  |  | 3.80 |  | 4.30 | Cc1noc(C)c1-c1ccccc1 |  |
| 4 | ≥ 0.128 | 6.00 | 6.10 | 840 | 6.50 | COCCOc1ccc2c(c1)C=CN(C)C(=O)[C@@H]2C |  |
| 1.3 | ≥ 0.142 | 6.20 | 5.90 | 42 | 6.40 | C[C@H]1C(=O)N(C)C=Cc2cc(OC(CO)CO)ccc21 |  |
| 4.1 | 0.143 (≈ 459 µM) | 7.70 | 8.10 | 570 | 8.00 | CCOc1ccc2c(c1)C(c1cnn(C)c1)=CN(C)C(=O)[C@@H]2C | CLH [7]: 9.14 mL/min/g; CLH [9]: 72.36 mL/min/g; CLH [11]: < 0.65 mL/min/g |

Second part, the molecule before the results:

| SMILES | chromatographic logD [1] | solubility kinetic [2] [mg/mL] | pIC50 (C-C motif chemokine 2) | pIC50 [3] | Papp [4] [nm/s] | pIC50 [5] | further results |
| --- | --- | --- | --- | --- | --- | --- | --- |
| CCOc1ccc2c(c1)C(c1cc[nH]n1)=CN(C)C(=O)C2C (racemic) | 3.8 | ≥ 0.099 | 6.90 | 7.70 | 540 | 7.50 |  |
| CCc1ccc2c(c1)C=CN(C)C(=O)[C@@H]2C | 5.9 |  |  | 6.20 | 730 | 6.70 |  |
| C[C@H]1C(=O)N(C)C=Cc2cc(CN3CCCC3)ccc21 | 1.5 | ≥ 0.097 | 5.80 | 5.10 | 360 | 6.30 |  |
| CCOc1ccc2c(c1)C=CN(C)C(=O)C2C (racemic) | 5 | ≥ 0.12 | 5.50 | 6.00 | 700 | 6.30 |  |
| C[C@H]1C(=O)N(C)C=C(c2cn[nH]c2)c2cc([C@H](O)CO)ccc21 | 0.8 |  | 7.40 | 7.60 | 8 | 7.80 | Vd [6]: 1 L/kg; CLH [7]: 0.52 mL/min/g; solubility at 16 h [8]: > 1 mg/mL; CLH [9]: < 0.8 mL/min/g; clearance [10]: 2.58 L/h/kg; CLH [11]: < 0.65 mL/min/g; Vduss [12]: 1.8 L/kg; CL free [13]: 4.5 L/h/kg; half-life [14]: 24.6 min; bioavailability [15]: 19% |
| CCOc1ccc2c(c1)C(n1ccnc1)=CN(C)C(=O)C2C (racemic) | 4.3 | ≥ 0.065 |  | 4.60 | 580 | 4.40 |  |
| CCS(=O)(=O)c1ccc2c(c1)C(c1ccncc1)=CN(C)C(=O)C2C (racemic) | 2.8 | 0.128 (≈ 359 µM) | 5.90 | 5.80 | 350 | 6.20 |  |
| C[C@H]1C(=O)N(C)C=Cc2ccccc21 (racemic) | 4.3 | ≥ 0.086 | 5.30 | 5.30 | 1000 | 5.80 |  |
| CCS(=O)(=O)c1ccc2c(c1)C(C)=CN(C)C(=O)[C@@H]2C | 3.4 | ≥ 0.131 | 6.80 | 6.60 | 150 | 7.10 | CLH [7]: < 0.45 mL/min/g; CLH [9]: 1.18 mL/min/g; CLH [11]: 0.77 mL/min/g |
| C[C@H]1C(=O)N(C)C=Cc2cc(C(O)CO)ccc21 (some centres not stated) | 1.1 | ≥ 0.101 | 6.00 | 5.70 | 27 | 6.40 |  |
| CCOc1ccc2c(c1)C(c1c[nH]c(C)n1)=CN(C)C(=O)[C@@H]2C | 3.1 | ≥ 0.135 | 7.80 | 7.70 | 400 | 7.90 |  |
| COc1cc2c(cc1OC)CC(=O)N(C)C=C2 | 2.6 |  |  | 5.00 |  | 5.70 |  |
| CCOc1ccc2c(c1)C(c1cn[nH]c1)=CN(C)C(=O)[C@@H]2C | 3.4 | ≥ 0.115 | 7.60 | 8.40 | 370 | 8.20 |  |
| COC[C@@H](C)n1c(C2CCOCC2)nc2cnc3cc(-c4c(C)noc4C)c(OC)cc3c21 |  |  |  | 6.90 |  | 7.40 |  |
| COc1cc2c(cc1OC)[C@@H](C)C(=O)N(C)CC2 | 2.6 |  |  | 4.80 |  | 5.40 |  |
| C[C@H]1C(=O)N(C)C=Cc2cc(CN3CCOCC3)ccc21 | 3.3 | ≥ 0.142 | 6.40 | 6.20 | 775 | 6.80 | CLH [7]: < 0.45 mL/min/g; CLH [9]: 23.76 mL/min/g; CLH [11]: 3.37 mL/min/g |
| COc1cc2c(cc1OC)[C@@H](C)C(=O)N(C)C=C2 | 3.4 | ≥ 0.139 |  | 6.20 | 890 | 6.80 | CLH [7]: < 0.45 mL/min/g; solubility at 16 h [8]: > 1 mg/mL; CLH [9]: 6.35 mL/min/g; pIC50 (Cytochrome P450 3A4): < 4.40; CLH [11]: 2.64 mL/min/g; pIC50 [16]: < 4.30 |
| CCS(=O)(=O)c1ccc2c(c1)C(c1ccccc1)=CN(C)C(=O)C2C (racemic) | 5.1 | ≥ 0.146 | 5.80 | 6.30 | 1000 | 6.60 |  |
| CC1C(=O)N(C)C=Cc2cc(OCC(C)(C)O)ccc21 (racemic) | 3.6 | ≥ 0.131 | 6.20 | 6.10 | 740 | 6.60 |  |
| CC(=O)N1CCCc2ccccc21 |  |  |  | 3.90 |  | 3.60 |  |
| CCS(=O)(=O)c1ccc2c(c1)C(C(N)=O)=CN(C)C(=O)[C@@H]2C | 1.1 | 0.082 (≈ 254 µM) | 5.70 | 5.50 | 10 | 5.80 |  |
| C[C@H]1C(=O)N(C)C=Cc2cc(CC3CCOCC3)ccc21 | 5.4 | ≥ 0.111 | 6.20 | 6.50 | 710 | 7.20 |  |
